ChEMBL document CHEMBL4325833, “Discovery of a Potent, Selective, and Brain-Penetrant Small Molecule that Activates the Orphan Receptor GPR88 and Reduces Alcohol Intake” (J Med Chem, 2018)
Calls of active or inactive are those of the source. The rule behind the calls is not given here.

Assays:
[1] = biological target: G protein-coupled receptor 88 (Homo sapiens, UniProt Q9GZN0)
VMAT = test: Displacement of [3H]-dihydrotetrabenazine from VMAT in human platelet cell membranes at 10 uM after 60 mins by scintillation counting relative to control; conditions: probe [3H]-dihydrotetrabenazine
Summary of the method: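 Radioligand binding screen run by Eurofins PanLabs under their standard protocols, single concentration 10 μM. Percent inhibition of radioligand binding is the average of two determinations.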

[2] = biological target: KOR (kappa-type opioid receptor) (Homo sapiens, UniProt P41145); test: Binding affinity to human full length KOR assessed as reduction in radioligand binding at 10 uM after 60 mins by scintillation counting relative to control
Summary of the method: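 Outsourced radioligand binding screen, one of 38 GPCR, ion channel and transporter targets, run to the provider's standard protocols. Test concentration was a single 10 µM. Percent inhibition of radioligand binding is the average of two determinations.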

[3] = Displacement of [3H]-dihydrotetrabenazine from VMAT in human platelet cell membranes after 60 mins by scintillation counting
Summary of the method: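 VMAT affinity follow-up run by Eurofins PanLabs under their standard protocols. Full concentration–displacement curves were run in duplicate. IC50 came from nonlinear regression and was converted to Ki by Cheng–Prusoff, using the radioligand concentration and historical Kd of the ligand.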

Rattus norvegicus = test: Decrease in alcohol self administration in Long-Evans rat assessed as reduction in alcohol lever responses at 5 to 20 mg/kg, ip administered 30 mins prior to a self-administration session; assay type: functional, organism-based
Mus musculus [4] = organism: Mus musculus; test: Increase in [35S]-GTPgammaS binding in GPR88 knocked out mouse striatal membranes at 100 uM after 1 hr by liquid scintillation counting; assay type: functional, cell membranes; conditions: Striatal membrane
Summary of the method: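 Striata from GPR88 KO mice. Membranes made by sucrose homogenization and differential centrifugation (2500g, then 23000g). 2 µg protein per well incubated 1 h at 25 °C with 0.1 nM [35S]-GTPγS and GDP. Nonspecific binding taken with 10 µM GTPγS. Read by liquid scintillation counting, expressed as % above basal. Two independent experiments in triplicate.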

[5] = biological target: G protein-coupled receptor 88 (Mus musculus, UniProt Q9EPB7); test: Agonist activity at GPR88 in wild type mouse striatal membranes assessed as increase in [35S]-GTPgammaS binding after 1 hr by liquid scintillation counting; assay type: functional, cell membranes, Striatum, Membrane
Mus musculus [6] = organism: Mus musculus; test: Increase in [35S]-GTPgammaS binding in GPR88 knocked out mouse striatal membranes at 10 uM after 1 hr by liquid scintillation counting; assay type: functional, cell membranes; conditions: Striatal membrane

Chain of G protein-coupled receptor 88 (Homo sapiens, UniProt Q9GZN0) (Q9GZN0 whole entry): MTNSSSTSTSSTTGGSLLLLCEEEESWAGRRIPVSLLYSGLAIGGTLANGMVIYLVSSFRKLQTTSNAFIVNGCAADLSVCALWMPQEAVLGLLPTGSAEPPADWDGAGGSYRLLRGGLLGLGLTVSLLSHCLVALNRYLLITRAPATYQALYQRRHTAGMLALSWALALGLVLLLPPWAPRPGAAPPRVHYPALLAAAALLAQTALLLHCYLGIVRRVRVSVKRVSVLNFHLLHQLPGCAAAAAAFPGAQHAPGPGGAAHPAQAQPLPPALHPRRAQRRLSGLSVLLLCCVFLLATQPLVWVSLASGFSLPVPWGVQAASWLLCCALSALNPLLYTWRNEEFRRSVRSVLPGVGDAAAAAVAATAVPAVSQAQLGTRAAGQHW
Chain of KOR (kappa-type opioid receptor) (P41145 whole entry): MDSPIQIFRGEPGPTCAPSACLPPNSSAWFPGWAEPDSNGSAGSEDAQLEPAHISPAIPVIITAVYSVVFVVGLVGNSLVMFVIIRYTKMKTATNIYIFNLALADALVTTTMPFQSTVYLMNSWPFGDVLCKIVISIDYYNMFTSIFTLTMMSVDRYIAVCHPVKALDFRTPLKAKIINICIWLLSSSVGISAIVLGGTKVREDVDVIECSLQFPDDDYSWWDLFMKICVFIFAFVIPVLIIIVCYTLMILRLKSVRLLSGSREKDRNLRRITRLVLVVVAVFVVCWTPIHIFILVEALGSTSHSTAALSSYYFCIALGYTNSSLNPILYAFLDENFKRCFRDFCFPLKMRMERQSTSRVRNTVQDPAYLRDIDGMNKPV
Chain of G protein-coupled receptor 88 (Mus musculus, UniProt Q9EPB7) (Q9EPB7 whole entry): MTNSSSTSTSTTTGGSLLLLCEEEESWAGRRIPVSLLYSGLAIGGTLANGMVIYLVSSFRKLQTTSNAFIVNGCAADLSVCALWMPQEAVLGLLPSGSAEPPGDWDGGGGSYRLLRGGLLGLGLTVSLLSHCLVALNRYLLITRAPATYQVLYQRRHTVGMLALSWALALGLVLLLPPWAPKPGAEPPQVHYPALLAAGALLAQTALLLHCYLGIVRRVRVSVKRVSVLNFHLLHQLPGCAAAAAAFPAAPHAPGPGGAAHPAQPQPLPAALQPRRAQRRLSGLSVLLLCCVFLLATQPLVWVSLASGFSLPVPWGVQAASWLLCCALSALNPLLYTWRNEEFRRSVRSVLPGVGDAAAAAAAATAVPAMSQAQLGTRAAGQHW

| Structure (SMILES) | EC50 [1] | other results |
| --- | --- | --- |
| CCCc1ccc(-c2ccc(N(C[C@@H](N)[C@@H](C)OC)C(=O)[C@@H]3C[C@H]3c3ccccn3)cc2)cc1 (relative stereo) | 63 nM |  |
| CCCc1ccc(-c2ccc(N(C[C@@H](N)Cc3ccccc3)C(=O)[C@@H]3C[C@H]3c3ccccn3)cc2)cc1 | 501 nM |  |
| CCCc1ccc(-c2ccc(N(CCN)C(=O)[C@@H]3C[C@H]3c3ccccn3)cc2)cc1 | 501 nM |  |
| COc1ccc(-c2ccc(N(C[C@@H](N)[C@@H](C)OC)C(=O)[C@@H]3C[C@H]3c3ccccn3)cc2)cc1 (relative stereo) | 126 nM |  |
| CCCc1ccc(-c2ccc(N(C[C@@H](N)c3ccccc3)C(=O)[C@@H]3C[C@H]3c3ccccn3)cc2)cc1 (relative stereo) | 1260 nM |  |
| COCc1ccc(-c2ccc(N(C[C@@H](N)[C@@H](C)OC)C(=O)[C@@H]3C[C@H]3c3ccccn3)cc2)cc1 |  | inhibition at 1 h, 10 µM (VMAT): 54%; inhibition at 1 h, 10 µM [2]: 64%; Ki [3]: 4230 nM; Activity (Rattus norvegicus): Dose-dependent effect; Activity (Mus musculus [4]): inactive |
| CCCc1ccc(-c2ccc(N(CC(C)(C)N)C(=O)[C@@H]3C[C@H]3c3ccccn3)cc2)cc1 (relative stereo) | 316 nM |  |
| CCCc1ccc(-c2ccc(N(C[C@@H](N)C(C)C)C(=O)[C@@H]3C[C@H]3c3ccccn3)cc2)cc1 | 158 nM |  |
| CCCc1ccc(-c2ccc(N(C[C@H](C)N)C(=O)[C@@H]3C[C@H]3c3ccccn3)cc2)cc1 | 398 nM |  |
| CCCc1ccc(-c2ccc(N(C[C@@H](N)[C@@H](C)CC)C(=O)[C@@H]3C[C@H]3c3ccccn3)cc2)cc1 |  | EC50 [5]: 1140 nM; Activity (Mus musculus [6]): Active |
| CCCc1ccc(-c2ccc(N(C[C@@H](N)CC(C)C)C(=O)[C@@H]3C[C@H]3c3ccccn3)cc2)cc1 | 126 nM |  |
